Drawing on ChEMBL document CHEMBL1151222, “A new lariciresinol-type butyrolactone lignan derived from hydroxymatairesinol and its identification in spruce wood” (J Nat Prod, 2004), this text covers Activity for three compounds.

Holding throughout (set-up): dose 50 mg/kg, route oral
Common to all, as to settings: in vivo

Series [1] concerns Rattus norvegicus. Put plainly: Metabolic stability in Sprague-Dawley rat assessed as urinary excretion of allo-hydroxymatairesinol at 50 mg/kg, po after 48 hrs. The class given is ADME, organism-based, Urine. In a few lines: (§1)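 Five female Sprague-Dawley rats on RM1 diet received a single oral gavage of the lignan preparation in vehicle at 50 mg/kg. Individual 48 h urine was hydrolysed enzymatically, solid-phase extracted at pH 4.0 and measured by negative-ion HPLC-MS/MS MRM against calibration curves in spiked blank rat urine. Background was subtracted. Excretion is excreted molar amount per administered molar amount of that same component, reported as mean ± SD.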

Series [2] concerns Rattus norvegicus. Put plainly: Metabolic stability in Sprague-Dawley rat assessed as conversion to allo-hydroxymatairesinol level at 50 mg/kg, po after 48 hrs. The class given is ADME, organism-based. An outline of the steps: (§2)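 Five female Sprague-Dawley rats were kept on RM1 diet before and during the study. A knotwood-derived lignan preparation was given once by oral gavage in vehicle at 50 mg/kg, and individual urine was collected over 48 h. Urine was enzymatically hydrolysed, solid-phase extracted at pH 4.0 and analysed by negative-mode HPLC-ESI-MS/MS MRM. Pre-dose background was subtracted. Conversion is excreted molar amount per total administered molar amount, reported as mean ± SD.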

In series [3] the test system is Rattus norvegicus. Put plainly: Metabolic stability in Sprague-Dawley rat assessed as conversion to hydroxymatairesinol level at 50 mg/kg, po after 48 hrs. The format is ADME, organism-based. In a few lines:
as §2

Series [4] concerns Rattus norvegicus. Put plainly: Metabolic stability in Sprague-Dawley rat assessed as urinary excretion of hydroxymatairesinol at 50 mg/kg, po after 48 hrs. The format is ADME, organism-based, Urine. An outline of the steps: as §1
Series [5] has as its system Rattus norvegicus. Put plainly: Metabolic stability in Sprague-Dawley rat assessed as conversion to isohydroxymatairesinol level at 50 mg/kg, po after 48 hrs. The class given is ADME, organism-based. In a few lines: as §2
Series [6] has as its system Rattus norvegicus. Put plainly: Metabolic stability in Sprague-Dawley rat assessed as urinary excretion of isohydroxymatairesinol at 50 mg/kg, po after 48 hrs. The format is ADME, organism-based, Urine. An outline of the steps:
as §1

For the compound `COc1cc(C[C@H]2C(=O)OC[C@@H]2[C@@H](O)c2ccc(O)c(OC)c2)ccc1O`, the results for the Activity in series [1] and in series [2] were 14.3% and 1400 nmol, respectively.
Consider `COc1cc(C[C@H]2C(=O)OC[C@@H]2[C@H](O)c2ccc(O)c(OC)c2)ccc1O` [HYDROXYMATAIRESINOL], for which the Activity in series [3] came out at 1100 nmol; in series [4] it was 6%.
Regarding `COc1cc(C[C@H]2C(=O)O[C@H](c3ccc(O)c(OC)c3)[C@H]2CO)ccc1O` [ISOHYDROXYMATAIRESINOL], the Activity in series [5] came to 39 nmol; in series [6], 5.9%.
